The values below come from ChEMBL document CHEMBL2040715, “Discovery of a Potent HIV Integrase Inhibitor that Leads to a Prodrug with Significant anti-HIV Activity” (ACS Med Chem Lett, 2011).

The IC50 is the midpoint of a concentration-inhibition curve. The low end stands for higher potency, the high end for lower potency.

For data set [1], the system named is Liver microsomes. Description: Half life in human liver microsomes at 200 uM incubated for 3 mins prior to NADPH-addition by RP-HPLC analysis. The data set is classed as ADME, Microsome. The following applies: 0.05 h. In outline: (§1)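 Pooled human liver microsomes were preincubated with test compound, and the reaction was started with NADPH at 37 °C. Samples were taken at several times up to 3 h and quenched with cold acetonitrile. Precipitated protein was removed by centrifugation, then HPLC with UV detection measured parent remaining, from which the in vitro half-life was derived.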
On the technique in general: Liver microsomes are vesicles of endoplasmic reticulum, rich in cytochrome P450 enzymes.

The nature of data set [2]: Metabolic stability in human liver microsomes assessed as compound remaining at 200 uM incubated for 3 mins prior to NADPH-addition measured after 3 hrs by RP-HPLC analysis. The following applies: read-out: Stability. Format: ADME, Microsome. The method, boiled down: as §1
In data set [3] the test system is Liver microsomes. Description: Drug metabolism in human liver microsomes assessed as 3-acetyl-5-(2,4-difluorobenzyl)-1-(2-fluorobenzyl)pyridin-2(1H)-one production at 200 uM incubated for 3 mins prior to NADPH-addition by RP-HPLC analysis. The following applies: 0.05 h. The data set is classed as ADME, Microsome.
Data set [4] has as its target T1, Cytochrome P450 3A4 (Homo sapiens, UniProt P08684). Description: Inhibition of CYP3A4 in human liver microsomes using testosterone as substrate incubated for 3 mins prior to NAPDH-addition measured after 30 mins by RP-HPLC analysis. Format: ADME, Microsome. In outline: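 CYP3A4 inhibition used pooled human liver microsomes at 0.3 mg/mL protein with testosterone as substrate (50 mM stock; 100 μM listed). Incubation ran 30 min across varying inhibitor concentrations, and kinetic analysis gave the IC50.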

The target of data set [5] is T1, Cytochrome P450 3A4. Nature of the data set: Inhibition of CYP3A4 in human liver microsomes using triazolam as substrate incubated for 3 mins prior to NAPDH-addition measured after 30 mins by RP-HPLC analysis. Format: ADME, Microsome. The method, boiled down:
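For CYP3A4 with triazolam as substrate (50 mM stock; 200 μM listed), pooled human liver microsomes were used at 0.4 mg/mL protein. Incubation was 30 min with varying inhibitor concentrations, and IC50 came from kinetic analysis.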

The target in a further data set is T2, Cytochrome P450 2C8 (Homo sapiens, UniProt P10632).
T2 sequence (P10632 whole entry): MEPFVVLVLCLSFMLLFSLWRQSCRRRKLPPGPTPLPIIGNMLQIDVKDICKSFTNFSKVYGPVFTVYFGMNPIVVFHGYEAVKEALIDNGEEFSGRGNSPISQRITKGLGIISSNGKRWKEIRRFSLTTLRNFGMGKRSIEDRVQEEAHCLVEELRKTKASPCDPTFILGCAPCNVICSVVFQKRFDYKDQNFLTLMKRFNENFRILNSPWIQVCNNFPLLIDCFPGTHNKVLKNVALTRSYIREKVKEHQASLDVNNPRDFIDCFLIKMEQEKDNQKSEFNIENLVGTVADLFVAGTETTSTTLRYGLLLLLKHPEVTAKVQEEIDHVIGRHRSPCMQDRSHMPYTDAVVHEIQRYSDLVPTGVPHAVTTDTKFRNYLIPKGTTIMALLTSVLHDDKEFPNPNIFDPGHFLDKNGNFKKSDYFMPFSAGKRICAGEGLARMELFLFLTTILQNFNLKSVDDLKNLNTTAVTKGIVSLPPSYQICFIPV
Nature of the data set: Inhibition of CYP2C8 in human liver microsomes using amodiaquine as substrate incubated for 3 mins prior to NAPDH-addition measured after 30 mins by RP-HPLC analysis. The data set is classed as ADME, Microsome. In outline: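 CYP2C8 was assayed in pooled human liver microsomes at 0.4 mg/mL protein with amodiaquine as substrate (5 mM stock; 200 μM listed). Incubation was 30 min with varying inhibitor concentrations, and IC50 was obtained by kinetic analysis.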

Data set [6] addresses T3, UDP-glucuronosyltransferase 1A4 (Homo sapiens, UniProt P22310).
T3 sequence (P22310 whole entry): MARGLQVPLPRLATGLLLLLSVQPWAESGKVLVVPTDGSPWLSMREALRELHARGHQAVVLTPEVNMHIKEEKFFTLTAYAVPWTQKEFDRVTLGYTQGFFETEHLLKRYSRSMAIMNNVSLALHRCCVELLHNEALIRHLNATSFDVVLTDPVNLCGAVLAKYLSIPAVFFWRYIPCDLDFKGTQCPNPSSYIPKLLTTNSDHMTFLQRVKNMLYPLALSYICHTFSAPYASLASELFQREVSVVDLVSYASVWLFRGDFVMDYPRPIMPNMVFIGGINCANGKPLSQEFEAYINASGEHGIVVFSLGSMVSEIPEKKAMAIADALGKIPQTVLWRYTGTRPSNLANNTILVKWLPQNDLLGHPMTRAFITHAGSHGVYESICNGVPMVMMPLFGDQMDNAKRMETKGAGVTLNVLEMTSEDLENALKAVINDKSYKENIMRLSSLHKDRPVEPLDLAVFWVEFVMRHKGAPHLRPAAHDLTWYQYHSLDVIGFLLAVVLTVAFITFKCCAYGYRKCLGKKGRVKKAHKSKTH
Description: Activity at UGT1A4 in human liver microsomes at 50 uM incubated for 3 mins prior to NADPH-addition measured up to 120 mins by HPLC/UV analysis. The data set is classed as ADME, Microsome.

In data set [7] the target is T4, UDP-glucuronosyltransferase 2B7 (Homo sapiens, UniProt P16662).
T4 sequence (P16662 whole entry): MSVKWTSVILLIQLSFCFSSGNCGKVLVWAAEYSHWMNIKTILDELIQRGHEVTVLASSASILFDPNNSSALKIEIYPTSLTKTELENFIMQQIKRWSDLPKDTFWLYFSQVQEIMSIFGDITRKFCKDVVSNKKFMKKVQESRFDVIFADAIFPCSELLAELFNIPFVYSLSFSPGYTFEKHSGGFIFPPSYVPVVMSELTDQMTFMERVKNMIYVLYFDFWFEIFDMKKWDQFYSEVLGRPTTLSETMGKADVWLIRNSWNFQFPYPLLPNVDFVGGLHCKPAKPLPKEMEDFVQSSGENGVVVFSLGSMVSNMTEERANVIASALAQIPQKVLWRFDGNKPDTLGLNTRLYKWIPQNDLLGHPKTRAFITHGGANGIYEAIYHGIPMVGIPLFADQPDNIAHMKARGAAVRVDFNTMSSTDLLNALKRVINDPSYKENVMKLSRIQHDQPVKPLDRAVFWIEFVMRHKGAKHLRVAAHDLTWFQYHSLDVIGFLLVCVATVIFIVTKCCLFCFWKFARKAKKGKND
Nature of the data set: Activity at UGT2B7 in human liver microsomes at 50 uM incubated for 3 mins prior to NADPH-addition measured up to 120 mins by HPLC/UV analysis. The data set is classed as ADME, Microsome.

Data set [8] addresses T5, Cytochrome P450 2D6 (Homo sapiens, UniProt P10635). Nature of the data set: Activation of CYP2D6 in human liver microsomes incubated for 3 mins prior to NAPDH-addition measured after 60 mins by RP-HPLC analysis. The following applies: 1 h.
The target in data set [9] is T5, Cytochrome P450 2D6. Nature of the data set: Inhibition of CYP2D6 in human liver microsomes using dextromethorphan as substrate incubated for 3 mins prior to NAPDH-addition measured after 60 mins by RP-HPLC analysis.

T5 sequence (P10635 whole entry): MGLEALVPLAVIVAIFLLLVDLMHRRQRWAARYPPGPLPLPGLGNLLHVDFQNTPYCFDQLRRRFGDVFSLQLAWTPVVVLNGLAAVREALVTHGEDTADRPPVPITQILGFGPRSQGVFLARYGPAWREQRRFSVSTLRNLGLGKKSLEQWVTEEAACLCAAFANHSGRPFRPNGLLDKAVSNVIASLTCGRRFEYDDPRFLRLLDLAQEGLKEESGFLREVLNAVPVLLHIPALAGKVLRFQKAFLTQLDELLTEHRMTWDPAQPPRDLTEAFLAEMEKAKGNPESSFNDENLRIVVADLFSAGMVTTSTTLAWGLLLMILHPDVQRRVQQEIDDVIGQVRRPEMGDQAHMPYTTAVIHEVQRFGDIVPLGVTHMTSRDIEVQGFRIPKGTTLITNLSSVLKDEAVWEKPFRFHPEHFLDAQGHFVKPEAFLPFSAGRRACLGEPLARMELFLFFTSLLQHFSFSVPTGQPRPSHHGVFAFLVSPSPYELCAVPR
T1 sequence (P08684 whole entry): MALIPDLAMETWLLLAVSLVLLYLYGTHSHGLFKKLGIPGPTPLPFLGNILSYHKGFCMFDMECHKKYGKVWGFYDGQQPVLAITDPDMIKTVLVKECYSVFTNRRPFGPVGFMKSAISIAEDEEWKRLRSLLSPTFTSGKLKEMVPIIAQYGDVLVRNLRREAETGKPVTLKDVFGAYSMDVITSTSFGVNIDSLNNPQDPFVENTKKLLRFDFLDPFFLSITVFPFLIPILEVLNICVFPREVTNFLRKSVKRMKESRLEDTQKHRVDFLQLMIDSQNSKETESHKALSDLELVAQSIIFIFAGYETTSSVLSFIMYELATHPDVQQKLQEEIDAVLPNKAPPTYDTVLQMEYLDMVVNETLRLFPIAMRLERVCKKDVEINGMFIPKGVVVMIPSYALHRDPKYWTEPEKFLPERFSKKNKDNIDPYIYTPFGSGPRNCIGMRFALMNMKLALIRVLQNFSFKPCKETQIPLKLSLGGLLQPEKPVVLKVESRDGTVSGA

Consider `O=C(O)/C(O)=C/C(=O)c1cc(Cc2ccc(F)cc2F)cn(Cc2ccccc2F)c1=O`, for which, in the data set on Liver microsomes [1], the t1/2 was greater than 3 h. Moreover, the remaining at 3 h, 200 µM in data set [2] is 80%. Further, the Drug metabolism result with Liver microsomes [3] is “Active”. The IC50 on Cytochrome P450 3A4 [4] was greater than 200 µM; on Cytochrome P450 3A4 [5] it was greater than 200 µM; against Cytochrome P450 2C8 it was greater than 65 µM; against Cytochrome P450 2D6 [9], greater than 200 µM. Also, the Activity result (in [6]; in data set [7]; on Cytochrome P450 2D6 [8]) was “Not Active” throughout.
